Key:
[1] = Inhibition of SETD7 H252W mutant (unknown origin) using biotinylated H3 (1-25) peptide as substrate incubated for 1 hrs in presence of 3H-SAM by radioactivity based assay; set-up: species or system Homo sapiens
How it was run: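 Scintillation proximity assay on recombinant E. coli-expressed human SETD7(1–366) mutant forms. Read-out was incorporation of the ³H-methyl group from ³H-SAM into histone H3(1–25) peptide, with 2 µM SAM, 2 µM H3(1–25) and 2 nM enzyme. IC50 is given as the mean ± SD of triplicate runs.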

[2] = molecular target: T1, Histone-lysine N-methyltransferase SETD7 (Homo sapiens, UniProt Q8WTS6); assay: Inhibition of full length human SETD7 (1 to 366 residues) expressed in Escherichia coli BL21 (DE3) V2R-pRARE assessed as apparent inhibition constant using biotinylated H3 (1-25) peptide as substrate incubated for 1 hrs in presence of 3H-SAM by morrison equation; details: read-out: Ki(app)
T1 sequence (Q8WTS6 whole entry): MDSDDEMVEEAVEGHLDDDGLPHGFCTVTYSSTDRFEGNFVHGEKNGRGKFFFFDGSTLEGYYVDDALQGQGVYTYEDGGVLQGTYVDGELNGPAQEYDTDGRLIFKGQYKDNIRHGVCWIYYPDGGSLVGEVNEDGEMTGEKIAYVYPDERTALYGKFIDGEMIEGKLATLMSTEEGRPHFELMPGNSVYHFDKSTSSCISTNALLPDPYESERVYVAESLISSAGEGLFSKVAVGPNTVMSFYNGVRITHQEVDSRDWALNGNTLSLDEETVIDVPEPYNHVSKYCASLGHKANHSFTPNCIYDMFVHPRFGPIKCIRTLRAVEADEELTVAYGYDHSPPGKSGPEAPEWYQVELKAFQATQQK

[3] = Permeability of compound in MDCKII-LE cells; type: ADME, cell-based, Canis lupus familiaris; details: dog, MDCK; read-out: permeability
[4] = Lipophilicity, logD of compound at pH 7.4; type: physicochemical; details: buffer
HFF = assay: Cytotoxicity against HFF cells assessed as reduction in cell viability at <50 uM by alamar blue assay; type: toxicity, cell-based; details: human
MCF7 = assay: Cytotoxicity against human MCF7 cells assessed as reduction in cell viability at <50 uM by alamar blue assay; type: toxicity, cell-based; details: mcf7, 50 µM
MDA-MB-231 = assay: Cytotoxicity against human MDA-MB-231 cells assessed as reduction in cell viability at <50 uM by alamar blue assay; type: toxicity, cell-based; details: mda-mb-231, 50 µM
[5] = molecular target: Adenosine receptor A3 (Homo sapiens) (UniProt P0DMS8); assay: Inhibition of human A3 receptor at 10 uM relative to control
[6] = molecular target: Alpha-1B adrenergic receptor (Homo sapiens) (UniProt P35368); assay: Inhibition of human alpha 1B receptor at 10 uM relative to control
[7] = molecular target: Type-2 angiotensin II receptor (Homo sapiens) (UniProt P50052); assay: Inhibition of human AT2 receptor at 10 uM relative to control
[8] = molecular target: Apelin receptor (Homo sapiens) (UniProt P35414); assay: Inhibition of human APJ at 10 uM relative to control
[9] = molecular target: Bombesin receptor subtype-3 (Homo sapiens) (UniProt P32247); assay: Inhibition of human BB3 receptor at 10 uM relative to control
[10] = molecular target: Corticotropin-releasing factor receptor 1 (Homo sapiens) (UniProt P34998); assay: Inhibition of human CRF1 receptor at 10 uM relative to control
[11] = molecular target: D(1A) dopamine receptor (Homo sapiens) (UniProt P21728); assay: Inhibition of human D1 receptor at 10 uM relative to control
[12] = molecular target: D(2) dopamine receptor (Homo sapiens) (UniProt P14416); assay: Inhibition of human D2S receptor at 10 uM relative to control
[13] = molecular target: Endothelin receptor type B (Homo sapiens) (UniProt P24530); assay: Inhibition of human ETB receptor at 10 uM relative to control
Homo sapiens [14] = species: Homo sapiens; assay: Inhibition of strychnine-insensitive glycine receptor (unknown origin) at 10 uM relative to control
[15] = molecular target: Histamine H2 receptor (Homo sapiens) (UniProt P25021); assay: Inhibition of human H2 receptor at 10 uM relative to control
Motilin receptor [16] = molecular target: T2, Motilin receptor (Homo sapiens, UniProt O43193); assay: Inhibition of human motilin receptor at 10 uM relative to control
[17] = molecular target: Substance-K receptor (Homo sapiens) (UniProt P21452); assay: Inhibition of human NK2 receptor at 10 uM relative to control
[18] = molecular target: Neuropeptide Y receptor type 1 (Homo sapiens) (UniProt P25929); assay: Inhibition of human Y1 receptor at 10 uM relative to control
[19] = molecular target: 5-hydroxytryptamine receptor 2A (Homo sapiens) (UniProt P28223); assay: Inhibition of human 5-HT2A receptor at 10 uM relative to control
Homo sapiens [20] = species: Homo sapiens; assay: Inhibition of human 5-HT3 receptor at 10 uM relative to control
[21] = molecular target: Somatostatin receptor type 4 (Homo sapiens) (UniProt P31391); assay: Inhibition of human sst4 at 10 uM relative to control
[22] = molecular target: Glucocorticoid receptor (Homo sapiens) (UniProt P04150); assay: Inhibition of human GR at 10 uM relative to control
[23] = molecular target: Androgen receptor (Homo sapiens) (UniProt P10275); assay: Inhibition of human AR at 10 uM relative to control
[24] = molecular target: Vasopressin V2 receptor (Homo sapiens) (UniProt P30518); assay: Inhibition of human V2 receptor at 10 uM relative to control
Homo sapiens [25] = species: Homo sapiens; assay: Inhibition of Ca2+ channel L, diltiazem site(unknown origin) at 10 uM relative to control
[26] = molecular target: Sodium-dependent noradrenaline transporter (Homo sapiens) (UniProt P23975); assay: Inhibition of human norepinephrine transporter at 10 uM relative to control
[27] = molecular target: cGMP-specific 3',5'-cyclic phosphodiesterase (Homo sapiens) (UniProt O76074); assay: Inhibition of human PDE5 at 10 uM relative to control
[28] = molecular target: Angiotensin-converting enzyme (Homo sapiens) (UniProt P12821); assay: Inhibition of human ACE at 10 uM relative to control
[29] = molecular target: Angiotensin-converting enzyme 2 (Homo sapiens) (UniProt Q9BYF1); assay: Inhibition of human ACE-2 at 10 uM relative to control
[30] = molecular target: Human immunodeficiency virus type 1 protease (Human immunodeficiency virus 1) (UniProt Q72874); assay: Inhibition of HIV-1 protease at 10 uM relative to control
[31] = molecular target: 72 kDa type IV collagenase (Homo sapiens) (UniProt P08253); assay: Inhibition of human MMP-2 at 10 uM relative to control
[32] = molecular target: Matrix metalloproteinase-9 (Homo sapiens) (UniProt P14780); assay: Inhibition of human MMP-9 at 10 uM relative to control
[33] = molecular target: Tyrosine-protein kinase Lyn (Homo sapiens) (UniProt P07948); assay: Inhibition of human Lyn A kinase at 10 uM relative to control
Homo sapiens [34] = species: Homo sapiens; assay: Inhibition of Na+/K+ ATPase (unknown origin) at 10 uM relative to control
Motilin receptor [35] = molecular target: T2, Motilin receptor; assay: Inhibition of human motilin receptor

T2 sequence (O43193 whole entry): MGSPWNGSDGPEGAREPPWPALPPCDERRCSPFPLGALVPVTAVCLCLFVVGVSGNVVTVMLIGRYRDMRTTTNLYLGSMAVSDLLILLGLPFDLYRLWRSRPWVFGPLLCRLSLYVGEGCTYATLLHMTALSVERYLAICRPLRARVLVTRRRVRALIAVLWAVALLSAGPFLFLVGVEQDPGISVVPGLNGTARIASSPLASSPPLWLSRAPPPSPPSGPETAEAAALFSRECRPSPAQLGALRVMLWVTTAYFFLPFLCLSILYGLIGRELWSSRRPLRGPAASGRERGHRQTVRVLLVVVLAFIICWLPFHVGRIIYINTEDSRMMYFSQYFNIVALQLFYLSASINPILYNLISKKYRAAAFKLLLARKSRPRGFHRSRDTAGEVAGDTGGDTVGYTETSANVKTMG
Sequence of Angiotensin-converting enzyme 2 (Homo sapiens) (Q9BYF1 18-805 limits assumed): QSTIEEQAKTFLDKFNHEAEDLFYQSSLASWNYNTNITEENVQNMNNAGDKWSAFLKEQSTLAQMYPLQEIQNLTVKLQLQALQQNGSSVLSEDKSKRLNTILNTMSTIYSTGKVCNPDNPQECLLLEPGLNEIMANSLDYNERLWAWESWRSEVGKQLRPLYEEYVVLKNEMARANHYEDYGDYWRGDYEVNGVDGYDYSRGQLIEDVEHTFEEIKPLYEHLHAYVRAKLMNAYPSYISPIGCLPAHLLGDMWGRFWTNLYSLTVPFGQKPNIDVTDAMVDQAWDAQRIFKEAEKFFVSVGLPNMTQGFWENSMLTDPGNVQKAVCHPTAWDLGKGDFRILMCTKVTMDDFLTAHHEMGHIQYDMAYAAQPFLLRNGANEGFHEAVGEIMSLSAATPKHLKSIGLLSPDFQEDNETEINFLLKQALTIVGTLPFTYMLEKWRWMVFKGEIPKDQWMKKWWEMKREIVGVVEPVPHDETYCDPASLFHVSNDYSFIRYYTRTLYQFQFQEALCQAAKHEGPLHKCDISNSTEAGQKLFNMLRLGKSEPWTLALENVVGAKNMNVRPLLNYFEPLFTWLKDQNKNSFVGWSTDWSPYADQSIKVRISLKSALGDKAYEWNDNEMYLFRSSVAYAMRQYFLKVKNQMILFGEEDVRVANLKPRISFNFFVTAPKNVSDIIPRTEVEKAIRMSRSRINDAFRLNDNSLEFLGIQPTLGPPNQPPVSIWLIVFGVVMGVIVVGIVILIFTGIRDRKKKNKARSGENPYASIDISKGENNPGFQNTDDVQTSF
Sequence of Sodium-dependent noradrenaline transporter (Homo sapiens) (P23975 whole entry): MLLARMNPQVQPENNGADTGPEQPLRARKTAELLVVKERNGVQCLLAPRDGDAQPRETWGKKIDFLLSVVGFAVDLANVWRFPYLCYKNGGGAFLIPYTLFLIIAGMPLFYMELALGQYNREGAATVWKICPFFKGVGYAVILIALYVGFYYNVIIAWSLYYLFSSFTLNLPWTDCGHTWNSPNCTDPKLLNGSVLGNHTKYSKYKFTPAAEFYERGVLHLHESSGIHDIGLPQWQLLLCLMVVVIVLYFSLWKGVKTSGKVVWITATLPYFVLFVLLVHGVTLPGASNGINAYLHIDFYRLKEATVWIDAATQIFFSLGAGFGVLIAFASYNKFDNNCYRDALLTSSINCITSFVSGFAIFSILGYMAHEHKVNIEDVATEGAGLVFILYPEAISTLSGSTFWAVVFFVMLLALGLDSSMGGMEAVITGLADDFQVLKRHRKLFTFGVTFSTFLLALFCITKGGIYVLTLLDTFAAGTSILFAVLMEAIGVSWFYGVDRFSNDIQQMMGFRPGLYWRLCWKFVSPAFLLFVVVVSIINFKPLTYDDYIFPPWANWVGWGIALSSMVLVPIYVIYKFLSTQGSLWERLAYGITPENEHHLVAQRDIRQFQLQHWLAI
Sequence of Glucocorticoid receptor (Homo sapiens) (P04150 whole entry): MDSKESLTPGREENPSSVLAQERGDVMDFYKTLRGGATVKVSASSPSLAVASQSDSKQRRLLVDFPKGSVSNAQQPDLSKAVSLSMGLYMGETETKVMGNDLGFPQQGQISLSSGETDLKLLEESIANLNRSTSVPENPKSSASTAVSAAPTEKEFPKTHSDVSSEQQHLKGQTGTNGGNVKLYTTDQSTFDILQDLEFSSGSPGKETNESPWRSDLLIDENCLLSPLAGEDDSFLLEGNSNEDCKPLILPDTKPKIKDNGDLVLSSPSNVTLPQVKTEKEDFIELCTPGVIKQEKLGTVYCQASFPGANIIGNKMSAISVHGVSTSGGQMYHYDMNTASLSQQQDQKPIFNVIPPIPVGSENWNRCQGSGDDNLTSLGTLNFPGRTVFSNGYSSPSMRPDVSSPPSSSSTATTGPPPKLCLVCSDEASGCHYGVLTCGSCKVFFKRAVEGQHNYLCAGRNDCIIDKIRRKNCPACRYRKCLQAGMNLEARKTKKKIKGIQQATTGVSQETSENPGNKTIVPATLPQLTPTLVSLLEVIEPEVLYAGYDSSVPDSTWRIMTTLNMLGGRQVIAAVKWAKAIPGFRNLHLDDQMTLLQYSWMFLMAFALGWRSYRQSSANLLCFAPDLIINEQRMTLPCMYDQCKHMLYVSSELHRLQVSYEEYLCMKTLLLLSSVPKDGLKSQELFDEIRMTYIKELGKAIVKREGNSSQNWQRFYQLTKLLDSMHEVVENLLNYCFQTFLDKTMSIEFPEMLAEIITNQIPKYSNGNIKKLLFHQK
Sequence of Histamine H2 receptor (Homo sapiens) (P25021 whole entry): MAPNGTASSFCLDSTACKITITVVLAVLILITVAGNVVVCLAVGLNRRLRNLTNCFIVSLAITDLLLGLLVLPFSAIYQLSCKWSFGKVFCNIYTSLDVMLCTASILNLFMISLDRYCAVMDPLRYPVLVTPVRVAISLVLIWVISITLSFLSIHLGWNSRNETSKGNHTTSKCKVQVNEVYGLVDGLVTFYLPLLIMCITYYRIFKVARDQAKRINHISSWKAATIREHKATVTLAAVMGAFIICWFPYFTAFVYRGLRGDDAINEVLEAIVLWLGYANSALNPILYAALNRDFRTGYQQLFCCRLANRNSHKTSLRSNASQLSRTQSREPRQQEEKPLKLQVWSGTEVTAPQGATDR
Sequence of 72 kDa type IV collagenase (Homo sapiens) (P08253 110-660 limits assumed): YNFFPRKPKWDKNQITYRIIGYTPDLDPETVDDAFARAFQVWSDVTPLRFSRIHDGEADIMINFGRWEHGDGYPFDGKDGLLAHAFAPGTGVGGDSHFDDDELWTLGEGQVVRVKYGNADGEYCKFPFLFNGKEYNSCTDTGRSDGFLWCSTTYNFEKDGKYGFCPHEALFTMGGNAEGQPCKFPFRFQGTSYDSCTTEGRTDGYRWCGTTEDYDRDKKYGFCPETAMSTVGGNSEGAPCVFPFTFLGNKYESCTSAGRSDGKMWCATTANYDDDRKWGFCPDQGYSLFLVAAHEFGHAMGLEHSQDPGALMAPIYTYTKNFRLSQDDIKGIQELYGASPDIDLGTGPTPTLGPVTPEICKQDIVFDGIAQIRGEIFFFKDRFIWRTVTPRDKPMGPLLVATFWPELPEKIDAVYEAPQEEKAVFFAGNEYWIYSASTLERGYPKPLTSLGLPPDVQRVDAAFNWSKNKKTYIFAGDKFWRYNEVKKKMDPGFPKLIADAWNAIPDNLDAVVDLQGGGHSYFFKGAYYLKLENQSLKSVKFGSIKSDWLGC
Sequence of Tyrosine-protein kinase Lyn (Homo sapiens) (P07948 2-512 limits assumed): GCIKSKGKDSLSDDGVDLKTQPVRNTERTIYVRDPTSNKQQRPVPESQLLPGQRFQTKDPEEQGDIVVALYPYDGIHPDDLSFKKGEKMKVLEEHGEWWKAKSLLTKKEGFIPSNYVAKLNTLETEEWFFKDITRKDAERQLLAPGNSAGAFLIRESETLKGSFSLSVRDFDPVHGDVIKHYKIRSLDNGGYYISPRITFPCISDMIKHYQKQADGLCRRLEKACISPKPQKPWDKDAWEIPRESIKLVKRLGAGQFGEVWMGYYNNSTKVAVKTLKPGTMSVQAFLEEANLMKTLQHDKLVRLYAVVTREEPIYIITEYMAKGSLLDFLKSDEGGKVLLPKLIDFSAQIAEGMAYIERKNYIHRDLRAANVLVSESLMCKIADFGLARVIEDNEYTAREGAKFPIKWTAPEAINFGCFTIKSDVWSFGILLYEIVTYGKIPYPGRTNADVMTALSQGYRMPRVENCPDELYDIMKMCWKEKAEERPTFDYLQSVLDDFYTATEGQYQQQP
Sequence of Apelin receptor (Homo sapiens) (P35414 whole entry): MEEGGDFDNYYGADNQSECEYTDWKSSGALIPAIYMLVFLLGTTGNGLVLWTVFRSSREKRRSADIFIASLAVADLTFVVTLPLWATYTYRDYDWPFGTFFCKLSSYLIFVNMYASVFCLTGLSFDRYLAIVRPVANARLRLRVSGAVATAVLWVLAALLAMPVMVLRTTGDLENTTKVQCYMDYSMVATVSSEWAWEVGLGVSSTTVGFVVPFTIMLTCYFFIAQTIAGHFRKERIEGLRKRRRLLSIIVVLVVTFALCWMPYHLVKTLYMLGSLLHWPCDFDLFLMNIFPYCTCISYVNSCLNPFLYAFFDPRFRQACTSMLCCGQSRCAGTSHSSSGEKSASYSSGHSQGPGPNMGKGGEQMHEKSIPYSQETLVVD
Sequence of Somatostatin receptor type 4 (Homo sapiens) (P31391 whole entry): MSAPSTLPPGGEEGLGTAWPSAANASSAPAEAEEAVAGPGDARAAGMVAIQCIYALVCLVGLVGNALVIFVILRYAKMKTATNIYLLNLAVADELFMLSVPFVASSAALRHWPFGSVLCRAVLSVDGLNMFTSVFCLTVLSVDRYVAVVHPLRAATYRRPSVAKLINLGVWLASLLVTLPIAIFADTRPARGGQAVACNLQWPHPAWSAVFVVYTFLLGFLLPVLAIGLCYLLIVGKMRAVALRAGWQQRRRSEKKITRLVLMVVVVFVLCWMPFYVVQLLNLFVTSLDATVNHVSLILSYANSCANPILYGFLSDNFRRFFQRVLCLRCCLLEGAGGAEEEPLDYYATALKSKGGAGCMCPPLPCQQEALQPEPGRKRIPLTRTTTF

O=C([C@@H](Cc1cccc(C(F)(F)F)c1)NS(=O)(=O)c1cc(F)c2c(c1)CCNC2)N1CCCC1
IC50 [1]: 2.63 µM
Ki [2]: 0.00033 µM
Papp [3]: 6.48 ×10⁻⁶ cm/s
logD [4]: 2.3
Activity (HFF): Non-Toxic
Activity (MCF7): Non-Toxic
Activity (MDA-MB-231): Non-Toxic
inhibition [5]: 12%
inhibition [6]: 29%
inhibition [7]: 12%
inhibition [8]: -5%
inhibition [9]: 61%
inhibition [10]: -7%
inhibition [11]: 0%
inhibition [12]: 39%
inhibition [13]: 12%
inhibition (Homo sapiens [14]): -1%
inhibition [15]: 0%
inhibition (Motilin receptor [16]): 55%
inhibition [17]: 28%
inhibition [18]: -8%
inhibition [19]: 3%
inhibition (Homo sapiens [20]): -2%
inhibition [21]: 27%
inhibition [22]: 5%
inhibition [23]: 1%
inhibition [24]: 11%
inhibition (Homo sapiens [25]): 52%
inhibition [26]: 10%
inhibition [27]: 1%
inhibition [28]: -4%
inhibition [29]: 4%
inhibition [30]: -4%
inhibition [31]: 15%
inhibition [32]: -9%
inhibition [33]: 14%
inhibition (Homo sapiens [34]): 5%
IC50 (Motilin receptor [35]): 7.2 µM

Reference: ChEMBL document CHEMBL5705898 (Proc Natl Acad Sci U S A, 2014)
